Test results reported in ChEMBL document CHEMBL3994627, “Positional isomers of bispyridine benzene derivatives induce efficacy changes on mGlu5 negative allosteric modulation” (Eur J Med Chem, 2017).

Key:
[1] = molecular target: Metabotropic glutamate receptor 5 (Rattus norvegicus, UniProt P31424); test: (§1) Negative allosteric modulation of rat N-terminal HA-tagged mGlu5 receptor expressed in HEK293 cells co-expressing N-terminal HA-tagged EAAC1 assessed as inhibition of quisqualate-induced inositol phosphate accumulation after 30 mins by HTRF assay; type: functional, cell-based
Outline: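 Rat mGlu5 (N-terminal HA tag) and EAAC1 were co-transfected into HEK293 cells by electroporation and seeded at 1.5 × 10^5 cells/well. Medium was changed to glutamate-free DMEM at least 4 h before the run. Next day, cells got 100 nM quisqualate plus compound for 30 min at 37°C, 5% CO2, then were washed once. IP accumulation was read by IP-One HTRF. Dose-response used ≥3 independent replicates.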

[2] = molecular target: Metabotropic glutamate receptor 5 (Rattus norvegicus) (UniProt P31424); test: Negative allosteric modulation of rat N-terminal HA-tagged mGlu5 receptor expressed in HEK293 cells co-expressing N-terminal HA-tagged EAAC1 assessed as inhibition of quisqualate-induced inositol phosphate accumulation after 30 mins by HTRF assay relative to fenobam; type: functional, cell-based
Outline: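 Dose-response was run in HEK293 cells expressing rat HA-mGlu5 and EAAC1, under 100 nM quisqualate with compound for 30 min at 37°C, in dark conditions. IP-One HTRF read-out. Efficacy was taken from the bottom of the dose-response curve and normalised between 0% and 100% of the fenobam response.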

[3] = molecular target: Metabotropic glutamate receptor 5 (Rattus norvegicus) (UniProt P31424); test: Ratio of IC50 for negative allosteric modulation of rat N-terminal HA-tagged mGlu5 receptor expressed in HEK293 cells under dark condition to IC50 for negative allosteric modulation of rat N-terminal HA-tagged mGlu5 receptor expressed in HEK293 cells under violet light illumination; type: cell-based
Outline: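 HEK293 cells expressing rat HA-mGlu5 and EAAC1 were stimulated with 100 nM quisqualate plus compound for 30 min at 37°C. Part of each plate was kept dark under foil; the rest was lit continuously at 380 nm from an LED plate. After a single wash, IP was measured by HTRF. Value is IC50 (dark) divided by IC50 (violet). Curves used ≥3 independent replicates.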

[4] = molecular target: Metabotropic glutamate receptor 5 (Rattus norvegicus) (UniProt P31424); test: as §1, with “accumulation by measuring difference in efficacy between dark condition and violet light illumination” for “accumulation”; type: functional, cell-based; design: scale not given: the % may be the effect or the level left
Outline: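 Quisqualate (100 nM) and compound were applied for 30 min at 37°C to HEK293 cells expressing rat HA-mGlu5 and EAAC1. Wells sat over an LED plate 2–3 cm away: foil-covered wells stayed dark, the rest got continuous 380 nm light. Cells were washed once before lysis, then IP-One HTRF was read. Value is the efficacy difference (%), dark minus violet.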

[5] = molecular target: Metabotropic glutamate receptor 5 (Homo sapiens, UniProt P41594); test: Negative allosteric modulation of mGlu5 receptor (unknown origin)
Chain of Metabotropic glutamate receptor 5 (Homo sapiens, UniProt P41594) (P41594 whole entry): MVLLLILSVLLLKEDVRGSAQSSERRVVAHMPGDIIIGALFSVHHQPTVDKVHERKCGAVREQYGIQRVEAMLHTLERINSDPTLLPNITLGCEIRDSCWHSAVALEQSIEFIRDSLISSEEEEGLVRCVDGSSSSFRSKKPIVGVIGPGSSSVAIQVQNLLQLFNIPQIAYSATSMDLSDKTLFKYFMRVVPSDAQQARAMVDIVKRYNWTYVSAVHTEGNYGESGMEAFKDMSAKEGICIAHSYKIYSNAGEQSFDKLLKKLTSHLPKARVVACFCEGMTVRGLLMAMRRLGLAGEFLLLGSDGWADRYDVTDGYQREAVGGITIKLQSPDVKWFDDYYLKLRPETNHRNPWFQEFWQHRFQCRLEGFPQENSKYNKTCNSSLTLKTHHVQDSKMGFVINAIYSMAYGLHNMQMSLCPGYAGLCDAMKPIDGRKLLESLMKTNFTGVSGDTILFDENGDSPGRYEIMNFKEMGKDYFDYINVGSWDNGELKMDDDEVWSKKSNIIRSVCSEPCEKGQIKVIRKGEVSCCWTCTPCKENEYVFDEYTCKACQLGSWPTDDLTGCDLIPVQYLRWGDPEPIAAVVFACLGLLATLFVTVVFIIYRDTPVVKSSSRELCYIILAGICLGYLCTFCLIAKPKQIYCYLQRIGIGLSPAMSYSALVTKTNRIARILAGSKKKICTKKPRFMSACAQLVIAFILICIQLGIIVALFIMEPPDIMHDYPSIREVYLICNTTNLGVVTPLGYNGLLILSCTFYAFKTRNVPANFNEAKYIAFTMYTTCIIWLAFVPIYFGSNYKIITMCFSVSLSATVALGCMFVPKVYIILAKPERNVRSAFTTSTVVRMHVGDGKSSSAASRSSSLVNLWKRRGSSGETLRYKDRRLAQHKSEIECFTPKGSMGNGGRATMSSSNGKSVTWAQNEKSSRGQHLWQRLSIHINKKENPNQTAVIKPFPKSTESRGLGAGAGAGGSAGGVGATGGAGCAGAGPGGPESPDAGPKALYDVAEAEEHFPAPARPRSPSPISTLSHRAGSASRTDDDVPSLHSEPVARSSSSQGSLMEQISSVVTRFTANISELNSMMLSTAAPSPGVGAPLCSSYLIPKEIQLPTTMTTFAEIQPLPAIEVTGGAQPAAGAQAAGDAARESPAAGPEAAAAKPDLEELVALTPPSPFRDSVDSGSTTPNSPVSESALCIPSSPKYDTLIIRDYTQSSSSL

Chain of Metabotropic glutamate receptor 5 (Rattus norvegicus, UniProt P31424) (P31424 whole entry): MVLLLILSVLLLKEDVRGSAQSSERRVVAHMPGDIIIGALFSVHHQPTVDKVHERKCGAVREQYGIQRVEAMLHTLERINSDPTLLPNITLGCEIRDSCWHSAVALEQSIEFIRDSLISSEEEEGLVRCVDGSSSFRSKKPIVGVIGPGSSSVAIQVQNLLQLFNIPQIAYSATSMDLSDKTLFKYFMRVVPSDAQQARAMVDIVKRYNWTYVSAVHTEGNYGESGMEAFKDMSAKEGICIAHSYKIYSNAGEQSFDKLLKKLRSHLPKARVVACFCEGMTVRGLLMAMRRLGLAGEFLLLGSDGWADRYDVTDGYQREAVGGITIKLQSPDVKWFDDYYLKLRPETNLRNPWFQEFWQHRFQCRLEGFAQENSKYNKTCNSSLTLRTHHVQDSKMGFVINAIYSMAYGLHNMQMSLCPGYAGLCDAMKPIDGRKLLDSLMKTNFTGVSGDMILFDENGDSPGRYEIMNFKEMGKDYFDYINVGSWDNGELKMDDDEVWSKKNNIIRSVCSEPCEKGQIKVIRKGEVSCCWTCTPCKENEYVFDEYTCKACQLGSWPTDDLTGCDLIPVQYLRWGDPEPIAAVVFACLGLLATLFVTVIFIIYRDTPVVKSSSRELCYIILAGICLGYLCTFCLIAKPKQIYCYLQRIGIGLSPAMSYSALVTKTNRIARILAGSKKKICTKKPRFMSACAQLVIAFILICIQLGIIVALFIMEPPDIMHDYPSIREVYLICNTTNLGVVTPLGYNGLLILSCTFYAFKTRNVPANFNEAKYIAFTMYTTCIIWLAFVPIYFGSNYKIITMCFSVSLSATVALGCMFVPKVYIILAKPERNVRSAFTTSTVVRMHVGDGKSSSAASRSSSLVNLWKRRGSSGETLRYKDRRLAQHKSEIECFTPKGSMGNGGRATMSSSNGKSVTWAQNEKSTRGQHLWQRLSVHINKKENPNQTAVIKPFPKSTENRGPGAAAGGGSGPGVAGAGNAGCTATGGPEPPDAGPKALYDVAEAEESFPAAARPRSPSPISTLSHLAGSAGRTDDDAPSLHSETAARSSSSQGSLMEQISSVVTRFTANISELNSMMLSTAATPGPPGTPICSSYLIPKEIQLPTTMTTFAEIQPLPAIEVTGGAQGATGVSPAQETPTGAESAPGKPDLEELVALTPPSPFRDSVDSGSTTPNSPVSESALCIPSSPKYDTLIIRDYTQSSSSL
Chain of Metabotropic glutamate receptor 5 (Rattus norvegicus) (P31424 21-1203 limits assumed): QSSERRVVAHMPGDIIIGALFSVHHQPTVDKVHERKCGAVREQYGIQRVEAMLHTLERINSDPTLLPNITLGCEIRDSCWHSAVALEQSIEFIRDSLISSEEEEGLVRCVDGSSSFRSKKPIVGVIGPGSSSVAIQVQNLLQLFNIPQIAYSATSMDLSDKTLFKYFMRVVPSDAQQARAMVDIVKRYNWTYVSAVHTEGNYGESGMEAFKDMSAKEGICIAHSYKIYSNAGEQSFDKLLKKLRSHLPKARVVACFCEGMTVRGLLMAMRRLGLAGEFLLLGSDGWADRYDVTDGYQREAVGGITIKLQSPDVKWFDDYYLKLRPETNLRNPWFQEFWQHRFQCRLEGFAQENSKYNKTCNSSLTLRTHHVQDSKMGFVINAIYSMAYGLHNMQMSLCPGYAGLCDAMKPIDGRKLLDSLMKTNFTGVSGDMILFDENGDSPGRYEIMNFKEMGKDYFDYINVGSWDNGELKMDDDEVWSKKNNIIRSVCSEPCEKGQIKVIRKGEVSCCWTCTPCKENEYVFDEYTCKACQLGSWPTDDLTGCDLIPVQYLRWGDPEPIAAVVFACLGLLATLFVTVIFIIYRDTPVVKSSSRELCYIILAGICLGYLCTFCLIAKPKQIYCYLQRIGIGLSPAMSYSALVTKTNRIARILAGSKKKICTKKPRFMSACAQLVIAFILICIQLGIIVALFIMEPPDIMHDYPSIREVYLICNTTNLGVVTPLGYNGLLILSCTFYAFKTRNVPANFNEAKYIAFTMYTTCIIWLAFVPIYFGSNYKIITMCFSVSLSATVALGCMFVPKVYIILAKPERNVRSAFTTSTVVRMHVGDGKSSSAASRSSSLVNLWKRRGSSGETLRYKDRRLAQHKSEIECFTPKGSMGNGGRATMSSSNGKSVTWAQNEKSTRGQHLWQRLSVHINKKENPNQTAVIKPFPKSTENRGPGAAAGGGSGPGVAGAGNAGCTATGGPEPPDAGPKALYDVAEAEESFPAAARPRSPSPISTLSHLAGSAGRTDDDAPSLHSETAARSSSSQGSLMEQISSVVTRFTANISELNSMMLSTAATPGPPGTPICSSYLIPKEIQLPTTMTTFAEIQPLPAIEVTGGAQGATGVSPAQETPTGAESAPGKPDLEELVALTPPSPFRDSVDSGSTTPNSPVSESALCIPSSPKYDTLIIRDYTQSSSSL

SMILES	IC50 [1] [nM]	Efficacy [2] [%]	Ratio IC50 [3]	Activity [4] [%]	IC50 [5] [nM]
C(#Cc1ccccn1)c1cccc(/N=N/c2ccccn2)c1	960	115	1.3	9	–
c1ccc(/N=N/c2ccc(/N=N/c3ccccn3)cc2)nc1	6130	19	1.2	-1	–
C(#Cc1ccccn1)c1ccc(C#Cc2ccccn2)cc1	1210	42	–	–	–
c1ccc(/N=N/c2cccc(/N=N/c3ccccn3)c2)nc1	4920	114	2.2	15	–
C(#Cc1ccccn1)c1ccc(/N=N\c2ccccn2)cc1	3090	35	2.9	15	–
Cc1cc(C)c(N)c(C#Cc2cccc(F)c2)n1 [RASEGLURANT]	–	–	–	–	17
C(#Cc1ccccn1)c1cccc(C#Cc2ccccn2)c1	430	114	–	–	–
